In ChEMBL document CHEMBL3091295, “Inhibitors of tissue-nonspecific alkaline phosphatase: design, synthesis, kinetics, biomineralization and cellular tests” (Bioorg Med Chem, 2013):
Values after ≈ are worked out from the molar mass of the structure shown. Active and inactive are the calls of the source. The calls are words filed in the database; no cut-off is given here.

Columns and labels:
[1] = test system: SAOS-2; test: Reduction in ascorbic acid-induced mineralization in human Saos2 cells at 10 uM after 7 days by Alizarin Red S staining-based assay relative to control; type: functional; parameters: scale not given: the % may be the effect or the level left
Procedure, shortened: (§1)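 Confluent cells were cultured 7 days in growth medium with ascorbic acid and 7.5 mM β-glycerophosphate, with or without inhibitor (DMSO ≤0.1% v/v). Saos-2 were grown in McCoy's 5A with 15% FBS. Mineral was stained with Alizarin Red S, destained with 3.6% w/v cetylpyridinium chloride in PBS pH 7.0 for 60 min at room temperature, and read at 562 nm. Results are % of control, mean ± SD; MG63 n = 3, Saos-2 n = 9–12.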

[2] = Uncompetitive inhibition of porcine kidney TNAP assessed as para nitrophenylphosphate conversion to p-nitrophenolate at pH 7.8 by Michaelis-Menten plot analysis; parameters: species or system Sus scrofa
Procedure, shortened: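 Porcine kidney TNAP activity measured with pNPP at pH 7.8 in 0.1 M Tris–HCl containing 5 mM MgCl2 and 5 mM ZnCl2 at 37 °C. Inhibitor was preincubated with enzyme for 10 min before substrate, and p-nitrophenolate was read at 400 nm to derive Ki.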

[3] = molecular target: T1, Intestinal-type alkaline phosphatase (Homo sapiens, UniProt P09923); test: Inhibition of intestinal alkaline phosphatase (unknown origin) assessed as para nitrophenylphosphate conversion to p-nitrophenolate at pH 7.8 incubated for 10 mins prior to substrate addition measured after 5 seconds by spectrophotometric analysis
T1 sequence (P09923 whole entry): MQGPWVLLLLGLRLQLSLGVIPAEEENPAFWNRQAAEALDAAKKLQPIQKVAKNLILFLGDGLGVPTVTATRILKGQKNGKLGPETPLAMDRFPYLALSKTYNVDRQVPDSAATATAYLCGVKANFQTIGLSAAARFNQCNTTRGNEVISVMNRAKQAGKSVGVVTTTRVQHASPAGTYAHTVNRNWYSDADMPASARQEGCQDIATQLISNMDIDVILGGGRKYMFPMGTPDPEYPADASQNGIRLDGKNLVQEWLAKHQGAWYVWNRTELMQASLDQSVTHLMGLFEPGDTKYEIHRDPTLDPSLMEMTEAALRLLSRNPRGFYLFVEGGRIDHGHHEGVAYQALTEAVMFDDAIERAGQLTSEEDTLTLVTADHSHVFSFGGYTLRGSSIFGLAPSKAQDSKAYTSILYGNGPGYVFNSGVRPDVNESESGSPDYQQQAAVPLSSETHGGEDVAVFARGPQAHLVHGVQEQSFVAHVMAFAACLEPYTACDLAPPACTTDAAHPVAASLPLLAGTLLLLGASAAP
Procedure, shortened: (§2)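 Enzyme (TNAP, PLAP or IAP; final 6.93–11.4 µg/ml) in buffer with inhibitor at 0–400 µM, added from 10 mM DMSO stock. Preincubated 10 min at 37 °C without substrate, then mixed with an equal volume of 0.1 mM pNPP in the same buffer and stirred 5 s. p-Nitrophenolate read at 400 nm (ε 18.5 cm⁻¹ mM⁻¹ at pH 10.4), final DMSO 4% v/v. Activity relative to the no-inhibitor control. pH 7.8 runs used 0.1 M Tris–HCl with 5 mM MgCl2 and 5 mM ZnCl2 at 37 °C.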

[4] = molecular target: T2, Alkaline phosphatase, placental type (Homo sapiens, UniProt P05187); test: Inhibition of placental alkaline phosphatase (unknown origin) assessed as para nitrophenylphosphate conversion to p-nitrophenolate at pH 10.4 incubated for 10 mins prior to substrate addition measured after 5 seconds by spectrophotometric analysis; procedure, shortened: as §2
T2 sequence (P05187 whole entry): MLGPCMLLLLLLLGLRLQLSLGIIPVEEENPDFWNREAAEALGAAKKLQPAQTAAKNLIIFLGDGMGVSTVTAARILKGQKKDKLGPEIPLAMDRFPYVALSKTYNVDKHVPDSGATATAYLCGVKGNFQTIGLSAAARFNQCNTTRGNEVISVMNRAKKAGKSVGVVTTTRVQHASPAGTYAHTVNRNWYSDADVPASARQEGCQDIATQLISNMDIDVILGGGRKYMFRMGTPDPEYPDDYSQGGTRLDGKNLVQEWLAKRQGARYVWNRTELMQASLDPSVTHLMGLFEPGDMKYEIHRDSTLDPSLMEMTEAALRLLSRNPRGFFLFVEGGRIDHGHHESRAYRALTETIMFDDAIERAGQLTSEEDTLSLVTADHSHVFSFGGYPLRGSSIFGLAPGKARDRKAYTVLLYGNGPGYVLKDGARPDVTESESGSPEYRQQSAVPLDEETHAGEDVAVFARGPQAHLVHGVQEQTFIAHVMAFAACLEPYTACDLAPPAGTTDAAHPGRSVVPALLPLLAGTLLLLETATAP

[5] = Solubility of the compound in water by UV spectrometric analysis; type: physicochemical
[6] = test system: SAOS-2; test: Reduction in beta-glycerophosphate-induced mineralization in human Saos2 cells at 10 uM after 7 days by Alizarin Red S staining-based assay relative to control; type: functional; parameters: scale not given: the % may be the effect or the level left; procedure, shortened: as §1
[7] = molecular target: T2, Alkaline phosphatase, placental type; test: Inhibition of placental alkaline phosphatase (unknown origin) assessed as para nitrophenylphosphate conversion to p-nitrophenolate at pH 7.8 incubated for 10 mins prior to substrate addition measured after 5 seconds by spectrophotometric analysis; procedure, shortened: as §2
[8] = Inhibition of porcine kidney TNAP assessed as para nitrophenylphosphate conversion to p-nitrophenolate at pH 7.8 incubated for 10 mins prior to substrate addition measured after 5 seconds by spectrophotometric analysis; parameters: species or system Sus scrofa; procedure, shortened: as §2
[9] = molecular target: T1, Intestinal-type alkaline phosphatase; test: Inhibition of intestinal alkaline phosphatase (unknown origin) assessed as para nitrophenylphosphate conversion to p-nitrophenolate at pH 10.4 incubated for 10 mins prior to substrate addition measured after 5 seconds by spectrophotometric analysis; procedure, shortened: as §2
[10] = Inhibition of porcine kidney TNAP assessed as para nitrophenylphosphate conversion to p-nitrophenolate at pH 10.4 incubated for 10 mins prior to substrate addition measured after 5 seconds by spectrophotometric analysis; parameters: species or system Sus scrofa; procedure, shortened: as §2
[11] = Cytotoxicity against human Saos2 cells assessed as cell viability up to 10 uM by MTT assay; type: cell-based; conditions: saos-2
Procedure, shortened: (§3)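 MTT viability: cells seeded at 3 × 10^4 cells/cm2 and treated with ascorbic acid plus 7.5 mM β-glycerophosphate, with or without inhibitor (DMSO ≤0.1% v/v final). MTT at 0.5 mg/ml final for 4 h, then solubilization solution overnight at 37 °C. Absorbance at 550 and 690 nm as % of untreated control, mean ± SD. MG63: one pool in triplicate (n = 3). Saos-2: 3–4 pools in triplicate (n = 9–12).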

[12] = test system: MG-63; test: Reduction in beta-glycerophosphate-induced mineralization in human MG63 cells at 10 uM after 7 days by Alizarin Red S staining-based assay; type: functional, cell-based; procedure, shortened: as §1
[13] = Cytotoxicity against human MG63 cells assessed as cell viability up to 10 uM by MTT assay; type: cell-based; conditions: mg-63; procedure, shortened: as §3
[14] = test system: MG-63; test: Reduction in ascorbic acid-induced mineralization in human MG63 cells at 10 uM after 7 days by Alizarin Red S staining-based assay; type: functional, cell-based; procedure, shortened: as §1
[15] = Solubility of the compound

For `Cl.O=[N+]([O-])c1ccc2sc(C3CN4C=CSC4=N3)cc2c1` (racemic), the Activity [1] was 25%, the Ki [2] was 1.3 µM and the IC50 [3] was > 400 µM. The IC50 [4] was > 400 µM, the solubility [5] was 6900 µM and the Activity [6] was 25%. The IC50 [7] was > 400 µM, the IC50 [8] was 2.11 µM and the IC50 [9] was > 400 µM. The IC50 [10] was 3.31 µM and the Activity [11] was “Non-toxic”.

In the case of `C1=CN2CC(c3cc4ccccc4s3)N=C2S1.Cl` (racemic), the Activity [1] is reported as “Active”, the Ki [2] is reported as 3.9 µM and the Activity [12] is reported as “Active”. For the same compound, the IC50 [3] was > 400 µM, the IC50 [4] was > 400 µM and the solubility [5] was 1300 µM. For the same compound, the Activity [6] was “Active”, the IC50 [7] was > 400 µM and the IC50 [8] was 4.4 µM. For the same compound, the Activity [13] was “Non-toxic”, the IC50 [9] was > 400 µM and the IC50 [10] was 13.1 µM. The Activity [14] was “Active” and the Activity [11] was “Non-toxic”.

For `Cl.Nc1ccc2sc(C3CN4C=CSC4=N3)cc2c1` (racemic), the Activity [1] was “Active”, the Ki [2] was 10.3 µM and the IC50 [3] was > 400 µM. For the same compound, the IC50 [4] was > 400 µM, the solubility [5] was 1770 µM and the Activity [6] was “Active”. The IC50 [7] was > 400 µM, the IC50 [8] was 18.3 µM and the IC50 [9] was > 400 µM. The IC50 [10] was 23.2 µM and the Activity [11] was “Non-toxic”.

In the case of `c1ccc([C@H]2CN3CCSC3=N2)cc1` [LEVAMISOLE], the Activity [1] is reported as 33%, the Ki [2] is reported as 30.5 µM and the Activity [12] is reported as “Active”. The IC50 [3] was > 400 µM, the IC50 [4] was > 400 µM and the solubility [15] was 200000 µM (≈ 40.9 mg/mL). The Activity [6] was 33%, the IC50 [7] was > 400 µM and the IC50 [8] was 23.2 µM. For the same compound, the Activity [13] was “Non-toxic”, the IC50 [9] was > 400 µM and the IC50 [10] was 62.9 µM. The Activity [14] was “Active” and the Activity [11] was “Non-toxic”.

In the case of `Cl.c1ccc2sc(C3CN4CCSC4=N3)cc2c1` (racemic), the Activity [1] is reported as “Active”, the Ki [2] is reported as 5 µM and the Activity [12] is reported as “Active”. For the same compound, the IC50 [3] was > 400 µM, the IC50 [4] was > 400 µM and the solubility [5] was 450 µM. For the same compound, the Activity [6] was “Active”, the IC50 [7] was > 400 µM and the IC50 [8] was 5.5 µM. For the same compound, the Activity [13] was “Non-toxic”, the IC50 [9] was > 400 µM and the IC50 [10] was 16.4 µM. The Activity [14] was “Active” and the Activity [11] was “Non-toxic”.
